Calls of active or inactive are those of the source. No cut-off for these calls is given here.
What was measured:
HEK-293T [1] = experiment: Cytotoxicity against HEK293T cells assessed as reduction in cell viability at 1 to 5 uM after 24 hrs by XTT assay; format: cell-based; details: human
How it was run: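 Cells were exposed to compound at 1 and 5 µM for 24h in culture, and viability was then read by the XTT assay.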

Homo sapiens = species on record: Homo sapiens; experiment: Inhibition of pepsin (unknown origin) at 1 nM to 1 mM using H-Leu-Ser-p-nitro-Phe-Nle-Ala-Leu-OMe peptide as substrate preincubated for 45 mins measured at 30 sec intervals for 15 mins by UV/vis-spectrophotometry
How it was run: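 Pepsin 1.0x10-8 M with 2.0x10-4 M LSPNP substrate in 100 mM acetate pH 4.4, monitored at 310 nm. Inhibitor preincubated with enzyme 45 min at 37 °C; initial velocities over 15 min at 30-sec intervals; triplicate.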

[2] = target: Mast cell carboxypeptidase A (Homo sapiens) (UniProt P15088); experiment: Binding affinity to CPA3 expressing human HeLa cells assessed as compound co-localization with CPA3 at 1 to 5 uM treated for 6 hrs followed by cell wash and measured by DAPI-staining based fluorescence confocal microscopy
Sequence of Mast cell carboxypeptidase A (Homo sapiens) (P15088 whole entry): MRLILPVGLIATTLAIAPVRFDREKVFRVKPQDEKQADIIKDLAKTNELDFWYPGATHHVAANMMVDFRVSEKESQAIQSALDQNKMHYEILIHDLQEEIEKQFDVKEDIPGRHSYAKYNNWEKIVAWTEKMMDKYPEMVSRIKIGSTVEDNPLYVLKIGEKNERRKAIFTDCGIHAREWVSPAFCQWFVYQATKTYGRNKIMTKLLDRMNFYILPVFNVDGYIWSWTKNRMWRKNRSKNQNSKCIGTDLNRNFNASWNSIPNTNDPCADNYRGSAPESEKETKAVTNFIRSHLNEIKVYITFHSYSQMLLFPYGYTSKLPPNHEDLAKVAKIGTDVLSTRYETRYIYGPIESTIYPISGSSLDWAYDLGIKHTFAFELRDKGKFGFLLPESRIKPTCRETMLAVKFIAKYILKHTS
How it was run: (§1)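 HeLa cells with cytoplasmic hCPA3 expression were treated 6 h with the fluorescent probe at 1 or 5 µM, washed, then imaged by fluorescence confocal microscopy for internalization and co-localization with CPA3.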

Collagenase 3 = Collagenase 3 (Homo sapiens, UniProt P45452); experiment: Inhibition of human MMP13 using fluorogenic Mca-Pro-Leu-Gly-Leu-Dpa-Ala-Arg-NH2 peptide as substrate preincubated for 45 mins measured at 30 sec intervals for 15 mins by UV/vis-spectrophotometry
How it was run: (§2)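 MMPs at nanomolar level with fluorogenic Mca-Pro-Leu-Gly-Leu-Dpa-Ala-Arg-NH2 substrate in 50 mM Tris-HCl pH 6.8, 10 mM CaCl2. Enzyme, inhibitor and buffer preincubated 45 min at 37 °C, then substrate added; initial velocities from 30-sec reads over 15 min, in triplicate.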

[3] = target: Carboxypeptidase N catalytic chain (Homo sapiens) (UniProt P15169); experiment: Inhibition of human CPN at 1 nM to 1 mM using N-(3-[2-furyl]acryloyl)-alanyl-lysine-OH as substrate preincubated for 45 mins measured at 30 sec intervals for 15 mins by UV/vis-spectrophotometry
Sequence of Carboxypeptidase N catalytic chain (Homo sapiens) (P15169 whole entry): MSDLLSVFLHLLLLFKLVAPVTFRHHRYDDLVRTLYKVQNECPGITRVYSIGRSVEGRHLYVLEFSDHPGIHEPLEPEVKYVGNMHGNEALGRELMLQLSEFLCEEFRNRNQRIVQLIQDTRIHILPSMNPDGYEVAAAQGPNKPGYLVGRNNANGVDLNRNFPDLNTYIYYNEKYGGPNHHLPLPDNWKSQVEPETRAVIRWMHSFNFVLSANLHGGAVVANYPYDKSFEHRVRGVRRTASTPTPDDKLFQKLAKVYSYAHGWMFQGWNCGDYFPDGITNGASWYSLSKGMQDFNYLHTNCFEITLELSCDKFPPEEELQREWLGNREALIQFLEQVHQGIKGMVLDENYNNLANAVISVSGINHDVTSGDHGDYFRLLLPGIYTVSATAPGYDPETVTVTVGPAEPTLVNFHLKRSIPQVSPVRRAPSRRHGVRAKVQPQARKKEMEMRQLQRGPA
How it was run: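 hCPN at 2.0x10-9 M with 2.0x10-4 M FAAK substrate in 20 mM Tris-HCl pH 7.5, 100 mM NaCl, followed at 330 nm. Enzyme and inhibitor preincubated 45 min at 37 °C before substrate. Initial velocities read every 30 sec over 15 min, triplicate.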

[4] = target: Carboxypeptidase B2 (Homo sapiens) (UniProt Q96IY4); experiment: Inhibition of human TAFI at 1 nM to 1 mM using AAFA as substrate preincubated for 45 mins measured at 30 sec intervals for 15 mins by UV/vis-spectrophotometry
Sequence of Carboxypeptidase B2 (Homo sapiens) (Q96IY4 whole entry): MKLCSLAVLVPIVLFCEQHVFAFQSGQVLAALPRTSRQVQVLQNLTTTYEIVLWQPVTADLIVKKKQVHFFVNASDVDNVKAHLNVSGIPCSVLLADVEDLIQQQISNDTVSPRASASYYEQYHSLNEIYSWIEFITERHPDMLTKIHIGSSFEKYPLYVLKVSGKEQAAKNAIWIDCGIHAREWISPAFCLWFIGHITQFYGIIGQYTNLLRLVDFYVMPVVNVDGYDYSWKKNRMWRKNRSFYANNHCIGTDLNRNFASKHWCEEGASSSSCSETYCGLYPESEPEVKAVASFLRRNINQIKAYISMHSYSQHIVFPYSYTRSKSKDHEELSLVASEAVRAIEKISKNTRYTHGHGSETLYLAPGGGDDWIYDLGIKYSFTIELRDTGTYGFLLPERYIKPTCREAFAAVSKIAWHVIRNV
How it was run: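 Absorbance at 355 nm. Preincubation 45 min at 37 °C with inhibitor before substrate addition. Initial velocities from 30-sec reads over 15 min; triplicates.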

[5] = target: Cytosolic carboxypeptidase 1 (Homo sapiens) (UniProt Q9UPW5); experiment: Inhibition of human CCP1 at 1 nM to mM using tubulin as substrate preincubated for 45 mins measured at 30 sec intervals for 15 mins by UV/vis-spectrophotometry
Sequence of Cytosolic carboxypeptidase 1 (Homo sapiens) (Q9UPW5 whole entry): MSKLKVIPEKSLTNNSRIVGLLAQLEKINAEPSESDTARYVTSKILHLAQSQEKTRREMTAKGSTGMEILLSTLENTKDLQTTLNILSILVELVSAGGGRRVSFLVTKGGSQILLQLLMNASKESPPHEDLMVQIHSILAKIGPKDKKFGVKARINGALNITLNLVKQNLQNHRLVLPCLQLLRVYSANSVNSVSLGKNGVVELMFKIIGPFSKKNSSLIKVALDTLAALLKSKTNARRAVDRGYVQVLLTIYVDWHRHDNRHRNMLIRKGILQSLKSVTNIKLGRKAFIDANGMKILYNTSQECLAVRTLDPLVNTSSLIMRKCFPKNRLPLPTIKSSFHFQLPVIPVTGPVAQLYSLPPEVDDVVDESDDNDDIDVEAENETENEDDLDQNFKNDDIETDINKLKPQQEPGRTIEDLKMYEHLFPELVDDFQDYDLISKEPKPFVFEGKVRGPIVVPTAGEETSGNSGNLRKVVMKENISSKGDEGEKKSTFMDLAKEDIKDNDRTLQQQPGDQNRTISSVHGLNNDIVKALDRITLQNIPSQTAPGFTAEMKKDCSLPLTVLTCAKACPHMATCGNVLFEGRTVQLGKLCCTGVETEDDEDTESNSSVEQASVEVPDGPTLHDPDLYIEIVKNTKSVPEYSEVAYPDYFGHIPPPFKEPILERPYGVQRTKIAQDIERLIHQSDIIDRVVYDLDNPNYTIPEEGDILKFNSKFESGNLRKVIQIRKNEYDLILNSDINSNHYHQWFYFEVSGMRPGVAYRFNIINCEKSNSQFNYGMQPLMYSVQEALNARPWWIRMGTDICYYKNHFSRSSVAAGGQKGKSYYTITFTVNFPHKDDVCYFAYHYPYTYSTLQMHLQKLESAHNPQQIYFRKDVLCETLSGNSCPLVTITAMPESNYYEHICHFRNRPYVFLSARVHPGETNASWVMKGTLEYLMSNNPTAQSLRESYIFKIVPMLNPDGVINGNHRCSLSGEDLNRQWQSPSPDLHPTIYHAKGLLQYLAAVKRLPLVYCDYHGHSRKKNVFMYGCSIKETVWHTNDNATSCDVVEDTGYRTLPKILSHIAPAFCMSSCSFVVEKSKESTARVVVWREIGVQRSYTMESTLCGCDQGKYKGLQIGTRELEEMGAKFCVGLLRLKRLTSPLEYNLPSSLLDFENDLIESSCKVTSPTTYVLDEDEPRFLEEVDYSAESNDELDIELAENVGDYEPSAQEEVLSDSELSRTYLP
How it was run: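 hCCP1 or hCCP6 at 1.0x10-6 g with tubulin (12.5x10-5 g) as substrate in 20 mM Tris-HCl pH 7.5, 100 mM NaCl. Enzyme, inhibitor and buffer preincubated 45 min at 37 °C before substrate addition; run in triplicate.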

[6] = Drug uptake in CPA3 expressing human HeLa cells at 1 to 5 uM treated for 6 hrs followed by cell wash and measured by DAPI-staining based fluorescence confocal microscopy; format: ADME; how it was run: as §1
[7] = target: Neutrophil elastase (Homo sapiens) (UniProt P08246); experiment: Inhibition of human neutrophil Elastase at 1 nM to 1 mM using succinyl-alanylalanyl-prolyl-valine-4-nitroanilide as substrate preincubated for 45 mins measured at 30 sec intervals for 15 mins by UV/vis-spectrophotometry
Sequence of Neutrophil elastase (Homo sapiens) (P08246 whole entry): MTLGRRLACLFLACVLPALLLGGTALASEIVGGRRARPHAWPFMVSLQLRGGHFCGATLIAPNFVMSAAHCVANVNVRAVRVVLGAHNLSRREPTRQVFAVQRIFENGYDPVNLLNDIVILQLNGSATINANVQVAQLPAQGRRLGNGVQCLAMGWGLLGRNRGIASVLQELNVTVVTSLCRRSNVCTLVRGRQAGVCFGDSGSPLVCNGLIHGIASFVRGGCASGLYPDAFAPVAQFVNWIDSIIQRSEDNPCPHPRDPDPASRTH
How it was run: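 hNElastase 2.0x10-7 M, Suc-AAPVPNA 1.0x10-3 M, in 100 mM Tris-HCl pH 8.0, monitored at 414 nm. Preincubated with inhibitor 45 min at 37 °C before substrate; initial velocities from 30-sec reads over 15 min, triplicate.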

Stromelysin-2 = Stromelysin-2 (Homo sapiens, UniProt P09238); experiment: Inhibition of human MMP10 using fluorogenic Mca-Pro-Leu-Gly-Leu-Dpa-Ala-Arg-NH2 peptide as substrate preincubated for 45 mins measured at 30 sec intervals for 15 mins by UV/vis-spectrophotometry; how it was run: as §2
Sequence of Stromelysin-2 (P09238 whole entry): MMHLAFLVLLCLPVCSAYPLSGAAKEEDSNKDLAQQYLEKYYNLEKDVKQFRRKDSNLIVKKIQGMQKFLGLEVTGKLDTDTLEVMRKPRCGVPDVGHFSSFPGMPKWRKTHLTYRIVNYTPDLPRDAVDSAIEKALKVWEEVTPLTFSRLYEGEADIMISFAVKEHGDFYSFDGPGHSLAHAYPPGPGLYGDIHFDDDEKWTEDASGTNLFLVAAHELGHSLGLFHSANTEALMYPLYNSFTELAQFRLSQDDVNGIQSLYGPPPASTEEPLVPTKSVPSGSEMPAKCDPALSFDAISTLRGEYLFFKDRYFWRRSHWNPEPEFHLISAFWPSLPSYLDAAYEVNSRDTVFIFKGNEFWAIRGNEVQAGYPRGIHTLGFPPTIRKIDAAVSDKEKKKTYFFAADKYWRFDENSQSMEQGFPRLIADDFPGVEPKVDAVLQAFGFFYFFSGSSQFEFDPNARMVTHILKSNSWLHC

Bos taurus = species on record: Bos taurus; experiment: Inhibition of bovine trypsin at 1 nM to 1 mM using Nalpha-benzoyl-L-arginine 4-nitroanilide hydrochloride as substrate preincubated for 45 mins measured at 30 sec intervals for 15 mins by UV/vis-spectrophotometry
HEK-293T [8] = experiment: Cytotoxicity against HEK293T cells by fluorescence confocal microscopy; format: cell-based; details: human
[9] = target: Macrophage metalloelastase (Homo sapiens, UniProt P39900); experiment: Inhibition of human MMP12 using fluorogenic Mca-Pro-Leu-Gly-Leu-Dpa-Ala-Arg-NH2 peptide as substrate preincubated for 45 mins measured at 30 sec intervals for 15 mins by UV/vis-spectrophotometry; how it was run: as §2
Sequence of Macrophage metalloelastase (P39900 whole entry): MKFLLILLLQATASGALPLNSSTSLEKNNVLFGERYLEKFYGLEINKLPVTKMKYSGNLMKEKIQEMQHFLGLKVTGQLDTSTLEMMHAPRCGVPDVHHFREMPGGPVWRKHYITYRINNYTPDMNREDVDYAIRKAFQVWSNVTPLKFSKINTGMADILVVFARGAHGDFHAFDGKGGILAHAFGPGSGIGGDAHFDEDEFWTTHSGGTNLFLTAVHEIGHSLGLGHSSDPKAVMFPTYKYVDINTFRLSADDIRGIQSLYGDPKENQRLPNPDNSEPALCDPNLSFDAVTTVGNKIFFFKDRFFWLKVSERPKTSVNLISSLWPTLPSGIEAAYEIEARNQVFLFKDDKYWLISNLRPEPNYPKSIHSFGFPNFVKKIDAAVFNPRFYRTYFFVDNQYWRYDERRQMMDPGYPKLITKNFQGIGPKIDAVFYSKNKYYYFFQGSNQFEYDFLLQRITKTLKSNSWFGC

| SMILES | Activity (HEK-293T [1]) | inhibition (Homo sapiens) | Activity [2] | Ki (Collagenase 3) [nM] | inhibition [3] | inhibition [4] | inhibition [5] | Drug uptake [6] | inhibition [7] | Ki (Stromelysin-2) [nM] | inhibition (Bos taurus) | Activity (HEK-293T [8]) | Ki [9] [nM] |
| --- | --- | --- | --- | --- | --- | --- | --- | --- | --- | --- | --- | --- | --- |
| CC(=O)N[C@@H](Cc1ccc(O)cc1)C(=O)N[C@@H](C)P(=O)(O)C[C@@H](CCc1ccccc1)C(=O)O | Non-Toxic | – | – | – | – | – | – | – | – | – | – | – | – |
| C[C@H](NC(=O)[C@H](Cc1ccc(O)cc1)NC(=O)COCCOCCNC(=O)CCOCCOCCOCCNC(=O)CCc1ccc(C(=C\C=C2\N(CCCCS(=O)(=O)O)c3ccc4c(S(=O)(=O)[O-])cc(S(=O)(=O)O)cc4c3C2(C)C)/C=C/C2=[N+](CCCCS(=O)(=O)O)c3ccc4c(S(=O)(=O)O)cc(S(=O)(=O)O)cc4c3C2(C)C)cc1)P(=O)(O)C[C@@H](CCc1ccccc1)C(=O)O | – | inactive | Active | 562 | inactive | inactive | inactive | Not Active | inactive | 983 | inactive | Non-Toxic | 1340 |
